Assay: Toxicity liver stage against HepG2, at 10uM
Assay type: cell-based
Set-up: test concentration 10 uM, cell line HepG2-A16-CD81EGFP
Conditions: human, HepG2-A16-CD81EGFP cells; read-out: INHIBITION
Summary of the method: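 Uninfected HepG2-A16-CD81EGFP cells, 3 × 10^3 per well, 1536-well, plated on prespotted compound at 10 μM final, parasite-free screening media added to match infected plates; puromycin 10 μM positive, DMSO 0.5% negative; run in parallel with 48 h PbLuc assay at 37 °C, 5% CO2; viability by CellTiter-Glo luminescence, normalized to controls.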

Going from CCc1nc(CN(C)C2CCN(CCc3cccs3)C2)no1 (stereo not given) to O=C(O)c1cccnc1CN1CCCCC1CCc1cccs1 (stereo not given), the cytotoxicity at 10 µM rises from -8.7% to 5.23%.

Compared with CC(c1cccnc1)N1CCN(CCc2ccccn2)CC1 (stereo not given), O=C(O)[C@@H]1CN(C(=O)CCc2ccccn2)C[C@H]1c1ccccc1 is higher in cytotoxicity at 10 µM: -6.18% for the first, 7.96% for the second.

Going from CC(=O)Nc1ccc(CNC2CC(=O)N(Cc3cccc(F)c3)C2)cc1 (stereo not given) to CNc1nc2cn(CCc3ccccc3)c(=O)c-2c[nH]1, the cytotoxicity at 10 µM rises from -6.98% to 7.77%.

First: Cc1nccc(C(=O)NC(COCC(C)C)c2ccco2)n1 (stereo not given)
Second: Cc1ncc(-c2ccncc2)c(C2CCN(C(=O)c3ccco3)CC2)n1
The cytotoxicity at 10 µM of the first is lower: -10.7% for the first, 4% for the second.

Going from CC1CCCN(C(=O)CCNS(=O)(=O)c2cccnc2)C1 (stereo not given) to Cc1nc(C2CCCN(C(=O)c3ccc(S(C)(=O)=O)cc3)C2)no1 (stereo not given), the cytotoxicity at 10 µM falls from -11% to -11.3%.

Going from CCc1ccc(CN2CCCC(CO)(CCOC)C2)cc1 (stereo not given) to CN(Cc1ccccc1)CC1(O)CCCN(CCC2CCCCC2)C1=O (stereo not given), the cytotoxicity at 10 µM falls from -0.26% to -2.3%.

Going from Cc1cc(C(=O)N(CC(=O)O)CC(C)C)ccc1F to CCN(CC)C(=O)CN(C)C(=O)c1cc(-c2cccc(Cl)c2)no1, the cytotoxicity at 10 µM rises from -6.07% to 4.28%.

First: Cc1cs/c(=N\C(=O)Cn2nc(N3CCC(C)CC3)ccc2=O)[nH]1
Second: Cc1csc(NC(=O)Cn2nc(C)ccc2=O)n1
The cytotoxicity at 10 µM of the first is higher: 1.34% for the first, -5.7% for the second.

First: CN(C[C@H]1CN2CC[C@H]1C[C@@H]2CNC(=O)c1ccco1)c1ccccc1
Second: O=C(NCCc1ccn(-c2ccccc2)n1)N1CCCC(O)C1 (stereo not given)
The cytotoxicity at 10 µM of the first is higher: -0.947% for the first, -41.8% for the second.

Compared with Cc1csc(NC(=O)C2(C)CCCO2)n1 (stereo not given), CNC(=O)C1CCCCN1C(=O)c1csc(-c2ccc(C)cc2)n1 (stereo not given) is higher in cytotoxicity at 10 µM: -2.54% for the first, 11.6% for the second.

Going from CCC(Nc1cccc(OC)c1)C(=O)N(CCO)Cc1nccs1 (stereo not given) to O=C(Cc1cccs1)N1C[C@@H]2COC[C@]2(COc2cccnc2)C1, the cytotoxicity at 10 µM falls from 3.94% to -21.1%.

Going from FC(F)(F)COCCN1CCOC(Cn2cccn2)C1 (stereo not given) to O=C(CCn1nc(C(F)(F)F)c(Br)c1C1CC1)NN1CCOCC1, the cytotoxicity at 10 µM rises from -6.1% to 8.85%.

Compared with CCC1=N[C@@]2(CC[C@@H]3CN(CC4CC4)C[C@@H]32)C(=O)N1CC1CC1, O=C1N(CC2CC2)CCC12CCN(CC1CC1)CC2 is higher in cytotoxicity at 10 µM: 5.39% for the first, 7.07% for the second.

First: O=C1NCCN(Cc2ccccc2)C1CC(=O)N1CCc2n[nH]cc2C1 (stereo not given)
Second: CSc1ccccc1CN1CCn2nc(CNC(=O)N(C)C)cc2C1
The cytotoxicity at 10 µM of the first is lower: -6.73% for the first, 19.5% for the second.

Going from Cc1cc(C(=O)O)cc(S(=O)(=O)Nc2ccc3c(c2)OCO3)c1C to CN(C)S(=O)(=O)NC1CC(=O)N(c2ccccc2Cl)C1 (stereo not given), the cytotoxicity at 10 µM rises from 0.89% to 3.57%.

Going from CC(C)NC(=O)N1CCC2(CC1)CN(C(=O)NC(C)C)CCO2 to O=C(C1CNCCO1)N1CCC(c2cc(N3CCCC3)ncn2)CC1 (stereo not given), the cytotoxicity at 10 µM falls from 11.8% to 6.15%.

Compared with CCN(CC)c1ncnc2c1CCN(CC1CCOCC1)CC2, O=C(CCN1CCc2c(ncn2C2CC2)C1)NC1CCCC1 is higher in cytotoxicity at 10 µM: -81.5% for the first, -10.1% for the second.

First: Cc1cc(C)nc(NC2CCN(CCOC(C)C)CC2)n1
Second: CNc1cncc(C2CCCN2C(=O)CCn2ccnc2C(C)C)n1 (stereo not given)
The cytotoxicity at 10 µM of the first is lower: -10.8% for the first, 3.36% for the second.

Compared with CCN(CC1CCOC1)C(=O)c1ccc(-c2ccsc2)nc1C (stereo not given), CC(=O)c1cc(CN2CCCC2c2nc3ccc(C)cc3[nH]2)cs1 (stereo not given) is lower in cytotoxicity at 10 µM: 6.39% for the first, 3.01% for the second.

Compared with CC(NC(=O)CCn1cccn1)c1ccc(-n2ccnn2)cc1 (stereo not given), CC(C)C(O)C(C)(C)CNC(=O)NCc1ccc(-n2cncn2)cc1 (stereo not given) is lower in cytotoxicity at 10 µM: -1.99% for the first, -8.14% for the second.

Going from CN(C)CCOCc1nnc2n1CCN(c1cnccn1)CC2 to CN(C)CCn1ccnc1C1CCCN(c2nccc3ccccc23)C1 (stereo not given), the cytotoxicity at 10 µM falls from 5.62% to -7.55%.

First: Cc1nn(C)cc1-c1ccnc(NCCN)n1
Second: CCc1c(C)nn(CCNC(=O)c2cc(C3CC3)n[nH]2)c1C
The cytotoxicity at 10 µM of the first is higher: -0.571% for the first, -12.1% for the second.

Compared with O=C(Nc1cnn(-c2ccccc2Cl)c1)NC1CCC(O)CC1 (stereo not given), O=C(c1ccccc1)N1CC[C@H]2C[C@H](c3nnc(C4CC4)o3)O[C@@H]2C1 is lower in cytotoxicity at 10 µM: -2.49% for the first, -102% for the second.

First: CCc1nnc(CN(CC)C(=O)C2CC(=O)N(C(C)(C)C)C2)o1 (stereo not given)
Second: Cc1ccc([C@@H]2CN(S(=O)(=O)C(C)C)C[C@H]2N(C)C)cc1
The cytotoxicity at 10 µM of the first is higher: 1.56% for the first, -0.368% for the second.

Going from NC(=O)c1nc(-c2ccc(Cl)cc2Cl)oc1N to COCCNc1cc(-c2ccccc2C(N)=O)c2cc[nH]c2n1, the cytotoxicity at 10 µM falls from 2.66% to -2.32%.

Compared with OC1(CN2CCCCC2)CCN(c2ccc(C(F)(F)F)cn2)C1 (stereo not given), O=c1c2cnc(N3CCCC3)nc2ccn1-c1cccc(C(F)(F)F)c1 is higher in cytotoxicity at 10 µM: -11% for the first, 16.9% for the second.

Going from CC(C)C(C(=O)NC1CCOCC1)n1cnc2cc(F)c(F)cc21 (stereo not given) to O=C(O)c1ccc(CNC(=O)C2CCN(Cc3ccco3)CC2)s1, the cytotoxicity at 10 µM rises from -2.75% to -0.861%.

O=c1c(CN2CC3CCCN3C[C@@H]2CCO)coc2ccc(Cl)cc12 (stereo not given in full) showed a cytotoxicity at 10 µM of 3.19%.
